The record followed here is ChEMBL document CHEMBL1130229, “Synthesis and antimalarial activity in vitro and in vivo of a new ferrocene-chloroquine analogue” (J Med Chem, 1997).

In data set [1] the test system is Plasmodium falciparum. The experiment in a line: In vitro antimalarial activity against Plasmodium falciparum FG2 parasite. It counts as functional, organism-based. The method in brief: (§1)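 Young trophozoite-stage P. falciparum cultures were exposed to drug at 0.001–10 μg/mL for 48 h, in triplicate. [³H]hypoxanthine uptake by schizonts was measured by scintillation counting, with drug-free cultures as controls. IC50 was taken from the regression line through mean dpm between maximum and minimum values, and given as mean and SD over n experiments.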

Data set [2] relates to Plasmodium falciparum. The data set is described as follows: In vitro antimalarial activity against Plasmodium falciparum FCM6. It counts as functional, organism-based. The essentials: as §1
For data set [3], the system named is Plasmodium falciparum. The data set is described as follows: In vitro antimalarial activity against Plasmodium falciparum FG1. It counts as functional, organism-based. The essentials: as §1
A short description of data set [4]: Compound was tested antimalarial activity in mice (Mus musculus), infected with Plasmodium berghei N., activity is expressed as the mortality rate at a concentration of 1 mg/kg. in experiment 1; 5 out of 5. The following applies: in vivo. The arrangement: dose 1 mg/kg. It counts as ADME, organism-based.
Data set [5] can be described thus: Compound was tested antimalarial activity in mice (Mus musculus), infected with Plasmodium berghei N., activity is expressed as the mortality rate at a concentration of 10 mg/kg. in experiment 1; 0 out of 5. The data set is classed as ADME, organism-based. Further details: dose 10 mg/kg. The following applies: in vivo.
Data set [6] deals with Plasmodium falciparum. The experiment in a line: In vitro antimalarial activity against Plasmodium falciparum FCM17 parasite. The data set is classed as functional, organism-based. The essentials: as §1
For data set [7], the system named is Plasmodium falciparum. The experiment in a line: In vitro antimalarial activity against Plasmodium falciparum SGE2. It counts as functional, organism-based. The method in brief: as §1
Data set [8] has as its system Plasmodium falciparum. The experiment in a line: In vitro antimalarial activity against Plasmodium falciparum FG4. It counts as functional, organism-based. The method in brief: as §1
In data set [9] the test system is Plasmodium falciparum. The experiment in a line: In vitro antimalarial activity against Plasmodium falciparum FG3. The data set is classed as functional, organism-based. The essentials:
as §1

Data set [10] has as its system Mus musculus. The experiment in a line: Antimalarial activity in mice (Mus musculus), infected with Plasmodium berghei N. activity is expressed as the percent of parasitaemia observed in mice (Mus musculus) at end of 4-day test at a concentration of 1 mg/kg in experiment 1. It counts as functional. The method in brief:
(§2)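 4-day suppressive test in female Swiss mice (25 g), infected at day 0 with 10⁷ parasitized RBC from a donor at 20–30% parasitemia. Drug given subcutaneously in PBS once daily, days 0–3; dose in chloroquine base equivalents. Controls received PBS. Parasitemia was counted on 1000 RBC in Giemsa-stained thin films at day 4 and expressed as percent of control-mouse parasitemia.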

Data set [11] deals with Mus musculus. The experiment in a line: Antimalarial activity in mice (Mus musculus), infected with Plasmodium yoelii NS. activity is expressed as the percent of parasitaemia observed in mice (Mus musculus) at end of 4-day test at a concentration of 10 mg/kg in experiment 2. It counts as functional. The method in brief: as §2
The test system of data set [12] is Mus musculus. The experiment in a line: Antimalarial activity in mice (Mus musculus), infected with Plasmodium yoelii NS. activity is expressed as the percent of parasitaemia observed in mice (Mus musculus) at end of 4-day test at a concentration of 1 mg/kg in experiment 1. It counts as functional. The essentials:
as §2

The test system of data set [13] is Mus musculus. The data set is described as follows: Antimalarial activity in mice (Mus musculus), infected with Plasmodium yoelii NS., activity is expressed as the percent of parasitaemia observed in mice (Mus musculus) at end of 4 day test at a concentration of 1 mg/kg in experiment 2. It counts as functional. The method in brief: as §2
The test system of data set [14] is Mus musculus. The data set is described as follows: Antimalarial activity in mice (Mus musculus), infected with Plasmodium yoelii NS., activity is expressed as the percent of parasitaemia observed in mice (Mus musculus) at end of 4-day test at a concentration of 10 mg/kg in experiment 1. The data set is classed as functional. The method in brief: as §2
Data set [15] relates to Mus musculus. The experiment in a line: Antimalarial activity in mice (Mus musculus), infected with Plasmodium berghei N. activity is expressed as the percent of parasitaemia observed in mice (Mus musculus) at end of 4-day test at a concentration of 1 mg/kg in experiment 2. It counts as functional. The essentials: as §2
The subject of data set [16] is Mus musculus. The data set is described as follows: Antimalarial activity in mice (Mus musculus), infected with Plasmodium berghei N. activity is expressed as the percent of parasitaemia observed in mice (Mus musculus) at end of 4-day test at a concentration of 10 mg/kg in experiment 2. It counts as functional. The essentials:
as §2

For data set [17], the system named is Mus musculus. The experiment in a line: Antimalarial activity in mice (Mus musculus), infected with Plasmodium berghei N. activity is expressed as the percent of parasitaemia observed in mice (Mus musculus) at end of 4-day test at a concentration of 10 mg/kg in experiment 1. It counts as functional. The method in brief:
as §2

For data set [18], the system named is Mus musculus. The experiment in a line: Compound was tested for the antimalarial activity in mice (Mus musculus), infected with Plasmodium yoelii NS., activity is expressed as the percent of parasitaemia observed in mice (Mus musculus) at end of 4-day test at a concentration of 10 mg/kg in experiment 1. Further details: dose 10 mg/kg. The data set is classed as functional, organism-based. The essentials: as §2

Data set [19] has as its system Mus musculus. The experiment in a line: Compound was tested for the antimalarial activity in mice (Mus musculus), infected with Plasmodium berghei N., activity is expressed as the percent of parasitaemia observed in mice (Mus musculus) at end of 4-day test at a concentration of 10 mg/kg in experiment 1. It counts as functional, organism-based. The arrangement: dose 10 mg/kg. The essentials: as §2

For data set [20], the system named is Mus musculus. The experiment in a line: Compound was tested for the antimalarial activity in mice (Mus musculus), infected with Plasmodium yoelii NS., activity is expressed as the percent of parasitaemia observed in mice (Mus musculus) at end of 4-day test at a concentration of 10 mg/kg in experiment 2. Further details: dose 10 mg/kg. The data set is classed as functional, organism-based. The method in brief: as §2

Data set [21] has as its system Mus musculus. The experiment in a line: Compound was tested for the antimalarial activity in mice (Mus musculus), infected with Plasmodium berghei N., activity is expressed as the percent of parasitaemia observed in mice (Mus musculus) at end of 4 day test at a concentration of 10 mg/kg in experiment 2. The arrangement: dose 10 mg/kg. The data set is classed as functional, organism-based. The method in brief: as §2

The subject of data set [22] is Mus musculus. The data set is described as follows: Compound was tested for the antimalarial activity in mice (Mus musculus), infected with Plasmodium berghei N., activity is expressed as the percent of parasitaemia observed in mice (Mus musculus) at end of 4 day test at a concentration of 1 mg/kg in experiment 1. The data set is classed as functional, organism-based. Further details: dose 1 mg/kg. The essentials:
as §2

For data set [23], the system named is Mus musculus. The experiment in a line: Compound was tested for the antimalarial activity in mice (Mus musculus), infected with Plasmodium yoelii NS., activity is expressed as the percent of parasitaemia observed in mice (Mus musculus) at end of 4-day test at a concentration of 1 mg/kg in experiment 1. The data set is classed as functional, organism-based. The arrangement: dose 1 mg/kg. The method in brief: as §2

In data set [24] the test system is Mus musculus. The experiment in a line: Compound was tested for the antimalarial activity in mice (Mus musculus), infected with Plasmodium yoelii NS., activity is expressed as the percent of parasitaemia observed in mice (Mus musculus) at end of 4-day test at a concentration of 1 mg/kg in experiment 2. The data set is classed as functional, organism-based. Further details: dose 1 mg/kg. The essentials:
as §2

Data set [25] concerns Mus musculus. The data set is described as follows: Compound was tested for the antimalarial activity in mice (Mus musculus), infected with Plasmodium berghei N., activity is expressed as the percent of parasitaemia observed in mice (Mus musculus) at end of 4-day test at a concentration of 1 mg/kg in experiment 2. It counts as functional, organism-based. Further details: dose 1 mg/kg. The method in brief:
as §2

A word on the IC50: it is the midpoint of a concentration-inhibition curve. A lower IC50 goes with greater potency in that assay. Consider “7-Chloro-4-[[[2-[(N,N-methyl amino)]ferrocenyl]methyl]amino]quinoline; bis-(2,3-Dihydroxy-succinic acid) [listing 1 of 2 here]”, for which the IC50 in the data set with Plasmodium falciparum [1] was 0.059 µg/mL; with Plasmodium falciparum [2], 0.061 µg/mL; in the data set with Plasmodium falciparum [3], 0.067 µg/mL; in the data set on Plasmodium falciparum [6] it was 0.177 µg/mL; in the data set on Plasmodium falciparum [7], 0.16 µg/mL; in the data set on Plasmodium falciparum [8] it was 0.057 µg/mL. In the data set with Plasmodium falciparum [9], the half-maximal inhibitory concentration (IC50) was 0.095 µg/mL. In addition, the Mortality in data set [4] was determined as 5; in [5] it was 0.

Consider `CCN(CC)CCCC(C)Nc1ccnc2cc(Cl)ccc12` (stereo not given) [CHLOROQUINE], for which the Parasitemia in the data set on Mus musculus [10] is on record as 69.2%; in the data set on Mus musculus [11], 0%; in the data set on Mus musculus [12], 64.7%; in the data set with Mus musculus [13] it was 76.6%; in the data set with Mus musculus [14], 0%; with Mus musculus [15], 60.1%. Also, the Parasitemia with Mus musculus [16] was found to be 0.59%; in the data set with Mus musculus [17] it was 2.08%.

“7-Chloro-4-[[[2-[(N,N-methyl amino)]ferrocenyl]methyl]amino]quinoline; bis-(2,3-Dihydroxy-succinic acid) [listing 2 of 2 here]”: the Parasitemia in the data set on Mus musculus [18] stood at 0.3%; in the data set with Mus musculus [19] it was 0%; with Mus musculus [20], 0%; with Mus musculus [21], 0%; with Mus musculus [22] it was 75.5%; with Mus musculus [23], 125%. The figures for the Parasitemia in the data set on Mus musculus [24] and in the data set on Mus musculus [25] were 109% and 75.8%, respectively.
